Experimental data from ChEMBL document CHEMBL3102808, “Synthesis, in vitro antimalarial activity and cytotoxicity of novel 4-aminoquinolinyl-chalcone amides” (Bioorg Med Chem, 2014).

Tests used:
[1] = tested on: Plasmodium falciparum; assay: Antimalarial activity against Plasmodium falciparum W2 after 48 hrs by LDH colorimetric assay; assay type: functional, organism-based; conditions: W2, 48 h
Summary of the method: (§1)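 Parasite survival after drug exposure read by pLDH colorimetric enzyme assay; APAD co-factor, formazan absorbance at 620 nm. Samples prepared in parasite culture medium in 96-well plates. Survival per well relative to drug-free control wells. IC50 from fitted sigmoidal dose-response curves.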

[2] = Cytotoxicity against human WI38 cells after 48 hrs by SRB assay; assay type: cell-based; conditions: WI-38, 48 h
Summary of the method: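 WI-38 normal human fetal lung fibroblasts, passages 21–50, seeded at 10 000 cells/well and incubated 24 h. Compounds dissolved in DMSO, diluted in medium to five concentrations, then exposed 48 h. Untreated cells as control, medium-only blank, parthenolide as standard. Cells TCA-fixed and stained with sulforhodamine B (NCI protocol). IC50 by non-linear regression.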

[3] = tested on: Plasmodium falciparum; assay: Resistance index, ratio of IC50 for Plasmodium falciparum W2 to IC50 for Plasmodium falciparum 3D7; assay type: functional
Summary of the method: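 P. falciparum 3D7 and W2 cultures were exposed to test samples prepared in parasite culture medium. Survival was read by a pLDH colorimetric assay using APAD as cofactor, with formazan absorbance at 620 nm and percentage survival set against drug-free wells. IC50 for each strain came from fitted sigmoidal dose-response curves, and the ratio is IC50 W2 / IC50 3D7.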

[4] = tested on: Plasmodium falciparum; assay: Antimalarial activity against Plasmodium falciparum 3D7 after 48 hrs by LDH colorimetric assay; assay type: functional, organism-based; conditions: 3D7, 48 h; summary of the method: as §1
[5] = Selectivity index, ratio of IC50 for human WI38 cells to IC50 for Plasmodium falciparum 3D7; assay type: toxicity, cell-based, WI-38; conditions: read-out: Ratio IC50
Summary of the method: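 Selectivity index calculated as IC50 on WI-38 fibroblasts (48 h SRB) divided by IC50 on P. falciparum 3D7 (pLDH assay).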

[6] = tested on: Plasmodium falciparum; assay: Ratio of chloroquine IC50 to compound IC50 for Plasmodium falciparum W2 after 48 hrs by LDH colorimetric assay; assay type: functional

Q: For `Cc1ccc(C(=O)/C=C/c2ccc(C(=O)NCCOCCOCCNc3ccnc4cc(Cl)ccc34)cc2)o1`, which IC50 [1] is on record?
A: 270 nM

Q: What about the IC50 [2] of the same compound?
A: 10200 nM

Q: And the “Ratio IC50” value [3]?
A: 1.1

Q: What about the IC50 [4] of the same compound?
A: 260 nM

Q: What about the selectivity ratio [5] of the same compound?
A: 40

Q: For `Cc1ccc(C(=O)/C=C/c2ccc(C(=O)NC(C)CNc3ccnc4cc(Cl)ccc34)cc2)o1` (centres undefined), which IC50 [1] is on record?
A: 110 nM

Q: What about the IC50 [2] of the same compound?
A: 10000 nM

Q: What about the “Ratio IC50” value [3] of the same compound?
A: 1.4

Q: What about the IC50 [4] of the same compound?
A: 80 nM

Q: What about the selectivity ratio [5] of the same compound?
A: 126

Q: With `Cc1ccc(C(=O)/C=C/c2ccc(C(=O)N3CCOCC3)cc2)o1` as the compound, how does the IC50 [4] read?
A: > 30000 nM

Q: For `C=C1C(=O)O[C@@H]2C3O[C@]3(C)CC/C=C(\C)CC[C@@H]12` (some centres undefined), which IC50 [2] is on record?
A: 16400 nM

Q: What does the source list for `Cc1ccc(C(=O)/C=C/c2ccc(C(=O)NCCCN(C)CCCNc3ccnc4cc(Cl)ccc34)cc2)o1`?
A: IC50 [1]: 220 nM; IC50 [2]: 5300 nM; Ratio IC50 [3]: 2.4; IC50 [4]: 90 nM; selectivity ratio [5]: 58

Q: Which results are given for `Cc1ccc(C(=O)/C=C/c2ccc(C(=O)NCCCNc3ccnc4cc(Cl)ccc34)cc2)o1`?
A: IC50 [1]: 230 nM; IC50 [2]: 74500 nM; Ratio IC50 [3]: 3.4; IC50 [4]: 70 nM; selectivity ratio [5]: 1120

Q: With `Cc1ccc(C(=O)/C=C/c2ccc(C(=O)NCCCCNc3ccnc4cc(Cl)ccc34)cc2)o1` as the compound, how does the IC50 [1] read?
A: 100 nM

Q: What about the IC50 [2] of the same compound?
A: 39000 nM

Q: What about the “Ratio IC50” value [3] of the same compound?
A: 2.1

Q: And the IC50 [4]?
A: 50 nM

Q: What about the selectivity ratio [5] of the same compound?
A: 819

Q: For `Cc1ccc(C(=O)/C=C/c2ccc(C(N)=O)cc2)o1`, which IC50 [4] is on record?
A: 10000 nM

Q: For `Cc1ccc(C(=O)/C=C/c2ccc(C(=O)N(C)CCCNc3ccnc4cc(Cl)ccc34)cc2)o1`, which IC50 [1] is on record?
A: 460 nM

Q: What about the IC50 [2] of the same compound?
A: 18600 nM

Q: What about the “Ratio IC50” value [3] of the same compound?
A: 1.2

Q: And the IC50 [4]?
A: 370 nM

Q: And the selectivity ratio [5]?
A: 50

Q: For `Cc1ccc(C(=O)/C=C/c2ccc(C(=O)NCCCCCCNc3ccnc4cc(Cl)ccc34)cc2)o1`, which IC50 [1] is on record?
A: 70 nM

Q: What about the IC50 [2] of the same compound?
A: 19500 nM

Q: What about the “Ratio IC50” value [6] of the same compound?
A: 2

Q: What about the “Ratio IC50” value [3] of the same compound?
A: 1.5

Q: What about the IC50 [4] of the same compound?
A: 50 nM

Q: What about the selectivity ratio [5] of the same compound?
A: 435

Q: For `Cc1ccc(C(=O)/C=C/c2ccc(C(=O)NCCNc3ccnc4cc(Cl)ccc34)cc2)o1`, which IC50 [1] is on record?
A: 1780 nM

Q: And the IC50 [2]?
A: 47300 nM

Q: What about the “Ratio IC50” value [3] of the same compound?
A: 16.7

Q: And the IC50 [4]?
A: 110 nM

Q: And the selectivity ratio [5]?
A: 446

Q: Which IC50 [1] does the source give for `Cc1ccc(C(=O)/C=C/c2ccc(C(=O)N3CCN(c4ccnc5cc(Cl)ccc45)CC3)cc2)o1` here?
A: 1260 nM

Q: And the IC50 [2]?
A: 17300 nM

Q: And the “Ratio IC50” value [3]?
A: 2.3

Q: And the IC50 [4]?
A: 540 nM

Q: And the selectivity ratio [5]?
A: 32

Q: With `CCCCNC(=O)c1ccc(/C=C/C(=O)c2ccc(C)o2)cc1` as the compound, how does the IC50 [4] read?
A: 10000 nM

Q: With `Cc1ccc(C(=O)/C=C/c2ccc(C(=O)O)cc2)o1` as the compound, how does the IC50 [1] read?
A: 14200 nM

Q: And the IC50 [2]?
A: > 100000 nM

Q: What about the “Ratio IC50” value [3] of the same compound?
A: 0.8

Q: And the IC50 [4]?
A: 18400 nM
